Active and inactive are the calls of the source. No cut-off for these calls is given here.
Assays:
[1] = target: T1, Nociceptin receptor (Homo sapiens, UniProt P41146); experiment: Displacement of [3H]N/OFQ from human recombinant ORL1 receptor expressed in HEK293 cells after 45 mins by scintillation proximity assay; type: cell-based
Outline: (§1)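 Compound at 10^-11–10^-5 M (six 10-fold steps), duplicates; nonspecific binding with 1 µM N/OFQ. IC50 by nonlinear regression, Ki by Cheng–Prusoff; percent inhibition reported at 1 µM.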

[2] = target: T1, Nociceptin receptor; experiment: Displacement of [3H]N/OFQ from human recombinant ORL1 receptor expressed in HEK293 cells at 1 uM after 45 mins by scintillation proximity assay; type: cell-based; outline: as §1
[3] = target: Mu-type opioid receptor (Homo sapiens, UniProt P35372); experiment: Displacement of [3H]DAMGO from human recombinant MOP receptor expressed in CHO-K1 cells after 45 mins by scintillation proximity assay; type: cell-based
[4] = target: T1, Nociceptin receptor; experiment: Antagonist activity at human recombinant ORL1 receptor expressed in HEK293 cells assessed as inhibition of N/OFQ-induced [35S]GTPgammaS binding to alpha-unit of G-protein after 1.5 hrs by scintillation counting; type: functional, cell-based
Outline: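 Membranes from HEK-293 cells expressing hNOP receptor, incubated 1.5 h at 25 °C with 10 nM N/OFQ and compound at six concentrations (0.1 nM–10 µM) in 20 mM HEPES pH 7.4, 100 mM NaCl, 5 mM MgCl2, 1 mM EDTA, 5 µM GDP, 400 pM [35S]GTPγS, WGA-SPA beads. Duplicates; NSB with 10 µM unlabelled GTPγS; basal without ligands.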

[5] = Half life in human liver microsomes by HPLC/MS/MS analysis; type: ADME, Microsome
[6] = species: Homo sapiens; experiment: Selectivity ratio of Ki for human recombinant MOP receptor to Ki for human recombinant ORL1 receptor

Mu-type opioid receptor, sequence (P35372 whole entry): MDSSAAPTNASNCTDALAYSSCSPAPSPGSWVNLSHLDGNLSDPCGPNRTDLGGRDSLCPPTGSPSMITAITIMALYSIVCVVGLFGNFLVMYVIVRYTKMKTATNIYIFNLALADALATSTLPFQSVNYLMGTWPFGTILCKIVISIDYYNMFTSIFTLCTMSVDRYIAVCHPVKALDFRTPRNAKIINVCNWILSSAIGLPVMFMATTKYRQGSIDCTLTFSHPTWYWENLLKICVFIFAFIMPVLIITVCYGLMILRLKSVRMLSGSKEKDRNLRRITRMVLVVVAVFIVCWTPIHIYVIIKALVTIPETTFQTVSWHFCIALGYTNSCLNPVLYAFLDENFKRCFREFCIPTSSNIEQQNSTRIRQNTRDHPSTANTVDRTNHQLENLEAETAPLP
T1 sequence (P41146 whole entry): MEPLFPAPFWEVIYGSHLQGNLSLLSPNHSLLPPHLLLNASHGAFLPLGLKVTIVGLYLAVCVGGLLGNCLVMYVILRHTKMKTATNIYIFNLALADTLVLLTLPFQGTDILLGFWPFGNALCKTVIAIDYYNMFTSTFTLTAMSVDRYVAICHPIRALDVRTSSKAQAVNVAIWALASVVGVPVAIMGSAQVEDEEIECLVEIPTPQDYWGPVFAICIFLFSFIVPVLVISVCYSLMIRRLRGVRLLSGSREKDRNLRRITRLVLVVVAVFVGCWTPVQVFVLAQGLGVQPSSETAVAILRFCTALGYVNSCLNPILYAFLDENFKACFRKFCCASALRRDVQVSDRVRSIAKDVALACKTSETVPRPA

Row | Structure (SMILES) | Ki [1] [nM] | inhibition [2] | Ki [3] [nM] | IC50 [4] [nM] | half-life [5] [min] | Ratio Ki [6]
1 | CCCC(C)N1CCN(CCC(=O)N2c3ccccc3CC2C(=O)N(C)C)CC1 (racemic) | > 250 | 40% | > 450 |  |  | 
2 | CN(C)C(=O)C1Cc2ccccc2N1C(=O)CCN1CCN(C2CCCCCC2)CC1 (racemic) | > 250 | 12% |  |  |  | 
3 | Cc1ccccc1C1CCN(CCC(=O)N2c3ccccc3C[C@H]2C(=O)N(C)C)CC1 | 3.03 |  | 67.2 | 44 | 24 | 22
4 | CCOc1ccccc1N1CCN(CCC(=O)N2c3ccccc3CC2C(=O)N(C)C)CC1 (racemic) | 128 |  | 29.8 |  |  | 0.23
5 | CN(C)C(=O)C1Cc2ccccc2N1C(=O)CCN1Cc2ccccc2C1 (racemic) | > 250 | 16% |  |  |  | 
6 | CN(C)C(=O)[C@@H]1Cc2ccccc2N1C(=O)CCN1CCC(c2ccccc2)CC1 | 13.6 |  | 80.7 | 138 | 55 | 5.9
7 | CN(C)C(=O)C1Cc2ccccc2N1C(=O)CCN1CCc2ccccc2C1 (racemic) | > 250 | 11% |  |  |  | 
8 | CN(C)C(=O)[C@@H]1Cc2ccccc2N1C(=O)CCN1CCC(c2ccc(F)cc2)CC1 | 9.84 |  | 238 | 107 | 82 | 
9 | CN(C)C(=O)C1Cc2ccccc2N1C(=O)CCN1CCN(c2ccccc2)CC1 (racemic) | > 250 | 43% | 397 | 48000 |  | 
10 | CN(C)C(=O)C1Cc2ccccc2N1C(=O)CCN1CCCC(c2ccccc2)CC1 (racemic) | > 250 | 15% |  |  |  | 
11 | Cc1cccc(C)c1C1CCN(CCC(=O)N2c3ccccc3C[C@H]2C(=O)N(C)C)CC1 | 0.96 |  | 82.1 | 12 | 19 | 86
12 | CC(c1ccccc1)N1CCN(CCC(=O)N2c3ccccc3CC2C(=O)N(C)C)CC1 (racemic) | > 250 | 21% | > 450 |  |  | 
13 | CN(C)C(=O)C1Cc2ccccc2N1C(=O)CCN1Cc2cccc3cccc(c23)C1 (racemic) | > 250 | 15% |  |  |  | 
14 | Cc1cccc(N2CCN(CCC(=O)N3c4ccccc4CC3C(=O)N(C)C)CC2)c1 (racemic) | > 250 | 13% |  |  |  | 
15 | CN(C)C(=O)C1Cc2ccccc2N1C(=O)CCN1CCN(Cc2ccccc2)CC1 (racemic) | > 250 | 11% | > 450 |  |  | 
16 | CN(C)C(=O)C1Cc2ccccc2N1C(=O)CCN1CCC(C2CCCCC2)CC1 (racemic) | 286 |  |  |  |  | 
17 | CN(C)C(=O)C1Cc2ccccc2N1C(=O)CCN1CCC(c2ccccc2)CC1 (racemic) | 26.2 |  | 502 | 2300 |  | 19
18 | CCC(CC)N1CCN(CCC(=O)N2c3ccccc3CC2C(=O)N(C)C)CC1 (racemic) | 101 |  | > 450 |  |  | 

More lines, now with the values ahead:

Row | Ki [1] [nM] | inhibition [2] | Ki [3] [nM] | IC50 [4] [nM] | half-life [5] [min] | Ratio Ki [6] | Structure (SMILES)
19 | 3.79 |  | 139 | 42 | 43 |  | Cc1cc(F)ccc1C1CCN(CCC(=O)N2c3ccccc3C[C@H]2C(=O)N(C)C)CC1
20 | 11.6 |  | 318 |  |  | 27 | Cc1ccccc1N1CCN(CCC(=O)N2c3ccccc3CC2C(=O)N(C)C)CC1 (racemic)
21 | 31.5 |  |  |  |  |  | CN(C)C(=O)C1Cc2ccccc2N1C(=O)CCN1CCC(c2ccccc2C(F)(F)F)CC1 (racemic)
22 | > 250 | 23% | 28.4 |  | 10 |  | CN(C)C(=O)[C@@H]1Cc2ccccc2N1C(=O)CCN1CC2CCC(C1)C2c1ccccc1 (stereo not given in full)
23 | > 250 | 33% |  |  |  |  | CN(C)C(=O)C1Cc2ccccc2N1C(=O)CCN1CC[C@@H]2c3ccccc3CC[C@@H]2C1 (mixture of isomers)
24 | > 250 | 25% |  |  |  |  | Cc1ccc(N2CCN(CCC(=O)N3c4ccccc4CC3C(=O)N(C)C)CC2)c(C)c1 (racemic)
25 | > 250 | 12% |  |  |  |  | CN(C)C(=O)C1Cc2ccccc2N1C(=O)CCN1CCN(C2CCCCCCC2)CC1 (racemic)
26 | > 250 | 37% | 235 |  |  |  | CN(C)C(=O)C1Cc2ccccc2N1C(=O)CCN1CCN(c2cnccn2)CC1 (racemic)
27 | > 250 | inactive |  |  |  |  | CN(C)C(=O)C1Cc2ccccc2N1C(=O)CCN1CCC(c2ccccn2)CC1 (racemic)
28 | > 250 | 3% |  |  |  |  | CN(C)C(=O)C1Cc2ccccc2N1C(=O)CCN1CCN(C2CCCC2)CC1 (racemic)
29 | > 250 | inactive | > 450 |  |  |  | CN(C)C(=O)C1Cc2ccccc2N1C(=O)CCN1CCC(N2CCCCC2)CC1 (racemic)
30 | > 250 | 11% | > 450 |  |  |  | CN(C)C(=O)C1Cc2ccccc2N1C(=O)CCN1CCN(C2CCCCC2)CC1 (racemic)
31 | 5.55 |  | 138 | 116 |  | 25 | Cc1ccccc1C1CCN(CCC(=O)N2c3ccccc3CC2C(=O)N(C)C)CC1 (racemic)
32 | 26.5 |  |  |  |  |  | CN(C)C(=O)C1Cc2ccccc2N1C(=O)CCN1CCC(c2ccccc2F)CC1 (racemic)
